Results: ChEMBL document CHEMBL1156623, “Novel 1,4-benzothiazine derivatives as large conductance Ca2+-activated potassium channel openers” (J Med Chem, 2008)
Active and inactive are the calls of the source. The calls are words filed in the database; no cut-off is given here.

What was measured:
[1] = biological target: Calcium-activated potassium channel subunit alpha-1 (Rattus norvegicus, UniProt Q62976); assay: (§1) Activation of large-conductance calcium-activated potassium channel-mediated vasorelaxation in endothelium-denuded normotensive Wistar rat thoracic aorta assessed as potassium chloride-induced contractile tension
Procedure, shortened: (§2)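 Male Wistar rats (250-350 g); thoracic aortic rings, endothelium removed (confirmed by ACh 10 µM lack of relaxation), in Tyrode at 37 °C gassed 95% O2/5% CO2, isometric tension, 60 min equilibration. After stable KCl 20 mM contraction, 3-fold increasing cumulative concentrations added, up to 10 µM. Efficacy as % of KCl tone; pIC50 from half-reduction; mean ± SE of 5-10 experiments.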

[2] = biological target: Calcium-activated potassium channel subunit alpha-1 (Rattus norvegicus) (UniProt Q62976); assay: Activation of large-conductance calcium-activated potassium channel-mediated vasorelaxation in endothelium-denuded normotensive Wistar rat thoracic aorta assessed as potassium chloride-induced contraction in presence of iberiotoxin
Procedure, shortened: (§3)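 Male Wistar rats (250-350 g); endothelium-denuded thoracic aortic rings in Tyrode at 37 °C, gassed 95% O2/5% CO2, isometric tension. Denudation checked with ACh 10 µM on KCl 20 mM contraction. After KCl 20 mM contraction, IbTX 100 nM or TEA 10 mM added, then cumulative 3-fold increasing compound concentrations, max 10 µM; DMSO stock diluted in water. Efficacy as % of KCl tone; pIC50; mean ± SE, 5-10 experiments.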

[3] = biological target: Calcium-activated potassium channel subunit alpha-1 (Rattus norvegicus) (UniProt Q62976); assay: Activation of large-conductance calcium-activated potassium channel-mediated vasorelaxation in endothelium-denuded normotensive Wistar rat thoracic aorta assessed as potassium chloride-induced contraction in presence of tetraethylammonium chloride; assay type: tissue-based; procedure, shortened: as §3
[4] = biological target: Calcium-activated potassium channel subunit alpha-1 (Rattus norvegicus) (UniProt Q62976); assay: Activation of large-conductance calcium-activated potassium channel-mediated vasorelaxation in endothelium-denuded normotensive Wistar rat thoracic aorta assessed as potassium chloride-induced contractile tension relative to NS-1619; assay type: tissue-based
[5] = biological target: Calcium-activated potassium channel subunit alpha-1 (Rattus norvegicus) (UniProt Q62976); assay: as §1; parameters: scale not given: the % may be the effect or the level left; procedure, shortened: as §2

Chain of Calcium-activated potassium channel subunit alpha-1 (Q62976 whole entry): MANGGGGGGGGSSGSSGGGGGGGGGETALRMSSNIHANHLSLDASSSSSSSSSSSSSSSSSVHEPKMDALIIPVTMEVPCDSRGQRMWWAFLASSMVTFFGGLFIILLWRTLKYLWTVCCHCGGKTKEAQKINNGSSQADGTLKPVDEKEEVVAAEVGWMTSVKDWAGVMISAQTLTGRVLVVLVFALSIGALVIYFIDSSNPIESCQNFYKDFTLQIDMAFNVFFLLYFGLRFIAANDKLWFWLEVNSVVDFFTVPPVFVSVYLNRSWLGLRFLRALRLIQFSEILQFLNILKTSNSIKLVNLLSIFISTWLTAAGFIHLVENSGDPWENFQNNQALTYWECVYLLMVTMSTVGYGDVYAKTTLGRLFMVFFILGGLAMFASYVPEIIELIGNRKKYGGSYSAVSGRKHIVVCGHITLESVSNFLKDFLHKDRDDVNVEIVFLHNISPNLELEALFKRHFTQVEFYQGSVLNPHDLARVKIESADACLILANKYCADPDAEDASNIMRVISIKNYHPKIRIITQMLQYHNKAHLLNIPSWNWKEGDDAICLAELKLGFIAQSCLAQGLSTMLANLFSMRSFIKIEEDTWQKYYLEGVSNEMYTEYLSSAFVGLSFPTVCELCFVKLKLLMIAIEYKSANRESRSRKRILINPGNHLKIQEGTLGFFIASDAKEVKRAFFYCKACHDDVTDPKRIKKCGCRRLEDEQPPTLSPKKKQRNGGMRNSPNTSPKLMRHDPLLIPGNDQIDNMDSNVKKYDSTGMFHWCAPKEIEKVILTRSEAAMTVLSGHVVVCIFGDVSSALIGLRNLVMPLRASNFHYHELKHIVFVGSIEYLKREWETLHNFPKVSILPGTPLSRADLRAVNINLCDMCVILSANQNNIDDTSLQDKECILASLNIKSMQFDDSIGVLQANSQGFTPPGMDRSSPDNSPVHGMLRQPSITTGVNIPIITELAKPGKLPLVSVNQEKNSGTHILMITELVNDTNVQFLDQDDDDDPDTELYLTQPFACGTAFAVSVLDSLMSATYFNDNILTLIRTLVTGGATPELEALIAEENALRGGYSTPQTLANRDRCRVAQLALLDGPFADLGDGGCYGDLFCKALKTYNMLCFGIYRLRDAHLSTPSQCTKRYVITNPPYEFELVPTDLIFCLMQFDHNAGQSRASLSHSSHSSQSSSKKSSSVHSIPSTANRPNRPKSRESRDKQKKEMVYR
Chain of Calcium-activated potassium channel subunit alpha-1 (Rattus norvegicus) (Q62976 whole entry): as above

| Compound | IC50 [1] | Emax [4] | Activity [5] | Activity [2] | Activity [3] |
| --- | --- | --- | --- | --- | --- |
| O=c1[nH]c2cc(C(F)(F)F)ccc2n1-c1cc(C(F)(F)F)ccc1O | 5.01 µM |  |  |  |  |
| COc1ccc(Br)cc1C1Sc2ccc(C(F)(F)F)cc2NC1=O (centres undefined) | 0.0398 µM | 77% |  | inactive | inactive |
| COc1c(Br)cc(Br)cc1C1Sc2ccc(C(F)(F)F)cc2NC1=O (centres undefined) | 50.1 µM | 75% |  |  |  |
| COc1ccccc1C1CNc2cc(C(F)(F)F)ccc2S1 (centres undefined) | 22.4 µM | 100% |  |  |  |
| O=C1Nc2cc(C(F)(F)F)ccc2SC1c1cc(Cl)ccc1O (centres undefined) |  |  | < 50% |  |  |
| O=C1Nc2cc(C(F)(F)F)ccc2SC1c1ccccc1 (centres undefined) |  | 39% | < 50% |  |  |
| COc1ccc(Br)cc1C1C(=O)Nc2cc(C(F)(F)F)ccc2[S+]1[O-] (centres undefined) |  | 34% | < 50% |  |  |
| COc1ccc(Br)cc1[C@@H](O)[C@H]1Sc2ccc(C(F)(F)F)cc2NC1=O (relative stereo) | 6.31 µM | 70% |  |  |  |

More lines, main results first:

| IC50 [1] | Emax [4] | Activity [5] | Compound | Activity [2] | Activity [3] |
| --- | --- | --- | --- | --- | --- |
| 15.8 µM | 100% |  | COc1ccc(Br)cc1C1Sc2ccccc2NC1=O (centres undefined) |  |  |
|  | 44% | < 50% | O=C1Nc2cc(C(F)(F)F)ccc2SC1c1cc(Br)ccc1O (centres undefined) |  |  |
| 0.617 µM | 67% |  | COc1ccc(Br)cc1C1Sc2ccc(C(F)(F)F)cc2N(C)C1=O (centres undefined) |  | inactive |
|  | < 25% | < 50% | COc1ccc(Br)cc1C1CNc2cc(C(F)(F)F)ccc2S1 (centres undefined) |  |  |
|  | 26% | < 50% | COc1ccc(Br)cc1C1Sc2ccc(C(F)(F)F)cc2NC1=S (centres undefined) |  |  |
|  | 42% | < 50% | O=C1Nc2ccccc2SC1c1ccccc1 (centres undefined) |  |  |
